Series [1] addresses T1, Beta-secretase 1 (Homo sapiens, UniProt P56817). As to the kind of experiment: Inhibition of human BACE1 at 5 uM. The gist of the method: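 Recombinant human BACE1 enzymatic assay with a FRET substrate (fluorescence resonance energy transfer read-out). Candidates were crude Cu(I)-catalysed azide–alkyne products made in microtiter plates with more than 80% conversion by LC–MS. They were diluted in 50 mM sodium acetate (pH 4.5) to 25 mM stocks, based on azide input.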

Another series has as its target Cathepsin D (Homo sapiens, UniProt P07339). As to the kind of experiment: Inhibition of human recombinant Cathepsin D by FRET assay.
Series [2] concerns the target T1, Beta-secretase 1. As to the kind of experiment: Inhibition of human recombinant BACE1 by FRET assay. The gist of the method:
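Recombinant human BACE1 assayed by fluorescence resonance energy transfer (FRET) cleavage of a FRET substrate. They were diluted in 50 mM sodium acetate (pH 4.5) to 25 mM stocks, based on azide input. A purified resynthesised compound was also tested.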

The nature of series [3]: Protein binding in plasma. It counts as ADME, cell-free. As to conditions: read-out: PPB; call rule not given here. The gist of the method:
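Plasma protein binding reported as a categorical level: 1 = binding >90%; 2 = binding >95%.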

The next series deals with Rattus norvegicus. Nature of the series: Toxicity in po dosed rat. It counts as organism-based. As to conditions: in vivo.
For another series, the system named is Hepatocyte. As to the kind of experiment: Toxicity in hepatocytes. Format: cell-based.
The target in a further series is Cytochrome P450 2D6 (Homo sapiens, UniProt P10635). As to the kind of experiment: Inhibition of CYP2D6. Format: ADME. The gist of the method: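 CYP2D6 inhibition reported as a categorical score, where 0 = non-inhibitor.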
Sequence of Cytochrome P450 2D6 (P10635 whole entry): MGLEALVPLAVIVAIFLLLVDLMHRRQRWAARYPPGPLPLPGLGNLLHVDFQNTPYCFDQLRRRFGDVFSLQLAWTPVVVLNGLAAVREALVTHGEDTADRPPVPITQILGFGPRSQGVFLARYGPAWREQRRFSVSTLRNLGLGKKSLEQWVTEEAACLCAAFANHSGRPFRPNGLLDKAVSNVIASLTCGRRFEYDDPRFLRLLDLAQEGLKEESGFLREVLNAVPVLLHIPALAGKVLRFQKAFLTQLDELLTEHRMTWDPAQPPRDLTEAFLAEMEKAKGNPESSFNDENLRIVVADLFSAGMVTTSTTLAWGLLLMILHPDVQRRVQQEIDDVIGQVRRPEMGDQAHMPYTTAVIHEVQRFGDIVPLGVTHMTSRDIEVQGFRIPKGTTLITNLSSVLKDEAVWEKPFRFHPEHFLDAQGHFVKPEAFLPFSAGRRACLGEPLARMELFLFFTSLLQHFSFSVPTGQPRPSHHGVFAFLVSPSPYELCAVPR
The nature of series [4]: Solubility of the compound. Format: physicochemical. In outline: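 Aqueous solubility reported as a categorical level on a 0–3 scale, where 0 = extremely low and 3 = good.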

pIC50: −log10 of the molar value.

T1 sequence (P56817 whole entry): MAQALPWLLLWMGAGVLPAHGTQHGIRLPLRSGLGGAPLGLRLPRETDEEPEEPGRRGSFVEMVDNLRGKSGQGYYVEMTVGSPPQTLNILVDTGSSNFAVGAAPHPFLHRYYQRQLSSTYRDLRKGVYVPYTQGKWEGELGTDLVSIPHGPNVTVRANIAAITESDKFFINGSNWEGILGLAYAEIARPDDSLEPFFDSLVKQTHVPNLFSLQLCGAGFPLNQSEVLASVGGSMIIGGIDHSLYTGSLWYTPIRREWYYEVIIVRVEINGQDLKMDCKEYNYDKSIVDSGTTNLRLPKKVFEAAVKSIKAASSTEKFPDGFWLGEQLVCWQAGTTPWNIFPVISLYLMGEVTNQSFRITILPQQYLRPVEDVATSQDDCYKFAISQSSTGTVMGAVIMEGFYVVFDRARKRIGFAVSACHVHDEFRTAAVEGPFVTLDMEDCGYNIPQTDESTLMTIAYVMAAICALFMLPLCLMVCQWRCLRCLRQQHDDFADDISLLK
Sequence of Cathepsin D (P07339 65-162 limits assumed): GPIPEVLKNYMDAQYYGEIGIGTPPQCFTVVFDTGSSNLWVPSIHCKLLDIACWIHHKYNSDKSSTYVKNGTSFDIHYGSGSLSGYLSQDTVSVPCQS
Sequence of Cathepsin D (P07339 169-412 limits assumed): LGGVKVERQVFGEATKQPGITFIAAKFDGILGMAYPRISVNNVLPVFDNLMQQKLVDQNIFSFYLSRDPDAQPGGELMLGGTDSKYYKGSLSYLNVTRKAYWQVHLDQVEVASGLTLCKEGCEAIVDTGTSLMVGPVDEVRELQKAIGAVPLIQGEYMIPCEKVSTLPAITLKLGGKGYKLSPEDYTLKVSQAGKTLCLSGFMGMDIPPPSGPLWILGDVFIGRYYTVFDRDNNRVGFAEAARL

A word on the inhibition: it is how much of the control response was suppressed. Read a low inhibition as a weak effect. For `Nc1cccc(-c2cn(C[C@@H]3Cc4c([nH]c5ccccc45)CN3)nn2)c1`, the inhibition at Beta-secretase 1 [1] is less than 50%.
Turning to `OC1(c2cn(C[C@@H]3Cc4c([nH]c5ccccc45)CN3)nn2)c2ccccc2-c2ccccc21`, at Beta-secretase 1 [1], the inhibition is less than 50%.
With `c1ccc(SCc2cn(C[C@@H]3Cc4c([nH]c5ccccc45)CN3)nn2)cc1`, the inhibition against Beta-secretase 1 [1] was less than 50%.
In turn, `c1ccc2c3c([nH]c2c1)CN[C@H](Cn1cc(-c2ccsc2)nn1)C3` yielded an inhibition on Beta-secretase 1 [1] of less than 50%.
As usually defined, the pIC50 is the negative decadic logarithm of the IC50, by convention in mol/L. With `COc1ccc2cc(-c3cn(C[C@@H]4Cc5c([nH]c6ccccc56)CN4)nn3)ccc2c1`, the pIC50 is less than 4.00 on Cathepsin D and 5.83 at Beta-secretase 1 [2]. Further, on Beta-secretase 1 [1], the inhibition was greater than 50%.
Regarding `CC(=O)c1ccc(-c2cn(C[C@@H]3Cc4c([nH]c5ccccc45)CN3)nn2)cc1`, on Beta-secretase 1 [1], the inhibition is less than 50%.
With `CC(O)c1cn(C[C@@H]2Cc3c([nH]c4ccccc34)CN2)nn1` (some centres undefined), the inhibition against Beta-secretase 1 [1] was less than 50%.
In turn, `Cc1nnc(SCc2cn(C[C@@H]3Cc4c([nH]c5ccccc45)CN3)nn2)s1` gave an inhibition on Beta-secretase 1 [1] of less than 50%.
Compound `OC(c1ccccc1)c1cn(C[C@@H]2Cc3c([nH]c4ccccc34)CN2)nn1` (some centres undefined) had an inhibition against Beta-secretase 1 [1] of less than 50%.
At Beta-secretase 1 [1], `c1ccc2c(-c3cn(C[C@@H]4Cc5c([nH]c6ccccc56)CN4)nn3)cccc2c1` displayed an inhibition of less than 50%.
With `c1ccc2c3c([nH]c2c1)CNCC3` [TRYPTOLINE], in series [3], the fraction unbound is less than 0.1. The compound also showed an LD50 in the series on Rattus norvegicus of 701500 µg/g. In the series on Hepatocyte, the Activity entry is reported as “Non-toxic”. Further, on Cytochrome P450 2D6, the “inhibition (INH)” value is given as “Not Active”. Further, the solubility entry in series [4] was “Soluble”.
The compound `Cc1ccc(-c2cn(C[C@@H]3Cc4c([nH]c5ccccc45)CN3)nn2)cc1` came in with an inhibition on Beta-secretase 1 [1] of less than 50%.
Same read-out and setting: for `CC(=O)CC(=O)NCc1cn(C[C@@H]2Cc3c([nH]c4ccccc34)CN2)nn1` the value was less than 50%.
Regarding `CC[C@H]1CN2CCc3c([nH]c4ccccc34)[C@H]2C[C@@H]1C[C@@H]1NCCc2c1[nH]c1ccccc21`, the fraction unbound in series [3] is less than 0.05. This compound returned an LD50 in the series with Rattus norvegicus of 235.5 µg/g. The Activity result in the series on Hepatocyte is “Toxic”. Moreover, the “inhibition (INH)” value against Cytochrome P450 2D6 is reported as “Not Active”. The solubility entry in series [4] is on record as “Insoluble”.
Take `OC/C=C/c1cn(C[C@@H]2Cc3c([nH]c4ccccc34)CN2)nn1`: the inhibition against Beta-secretase 1 [1] is less than 50%.
Compound `c1ccc2c3c([nH]c2c1)CN[C@H](Cn1cc(COC2CCCCO2)nn1)C3` (some centres undefined) gave an inhibition against Beta-secretase 1 [1] of less than 50%.
Still for that read-out and setting: for `N#CCCc1cn(C[C@@H]2Cc3c([nH]c4ccccc34)CN2)nn1` the value was less than 50%.
`Fc1cc(F)cc(-c2cn(C[C@@H]3Cc4c([nH]c5ccccc45)CN3)nn2)c1` had an inhibition at Beta-secretase 1 [1] of less than 50%.
For the compound `c1ccc2c3c([nH]c2c1)CN[C@H](Cn1cc(Cn2ccnc2)nn1)C3`, the inhibition against Beta-secretase 1 [1] is less than 50%.
Consider `CCCC(O)c1cn(C[C@@H]2Cc3c([nH]c4ccccc34)CN2)nn1` (some centres undefined), for which the inhibition against Beta-secretase 1 [1] was less than 50%.
`CCOC(OCC)c1cn(C[C@@H]2Cc3c([nH]c4ccccc34)CN2)nn1`: on Beta-secretase 1 [1], the inhibition was less than 50%.
Consider `c1ccc2c3c([nH]c2c1)CN[C@H](Cn1cc(COC[C@H]2CO2)nn1)C3`, for which the inhibition on Beta-secretase 1 [1] was less than 50%.
For `OC1(c2cn(C[C@@H]3Cc4c([nH]c5ccccc45)CN3)nn2)CCCC1`, the inhibition against Beta-secretase 1 [1] was less than 50%.
On to `c1ccc(-c2ccc(-c3cn(C[C@@H]4Cc5c([nH]c6ccccc56)CN4)nn3)cc2)cc1`, for which the inhibition against Beta-secretase 1 [1] was less than 50%.

Values taken from ChEMBL document CHEMBL1268999, “Triazolyl tryptoline derivatives as β-secretase inhibitors” (Bioorg Med Chem Lett, 2010).
